Experimental data: ChEMBL document CHEMBL1629612, “Characterization and sequence analysis of extended-spectrum-{beta}-lactamase-encoding genes from Escherichia coli, Klebsiella pneumoniae, and Proteus mirabilis isolates collected during tigecycline phase 3 clinical trials” (2009)
Converted amounts (≈) assume the structure as drawn.

Key:
Format in all cases: functional
Klebsiella pneumoniae [1] = test: Antimicrobial activity against Klebsiella pneumoniae expressing beta-lactamase SHV by Etest based on multiple determinants
Outline: (§1)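 Clinical isolates from tigecycline phase 3 trials were received as frozen primary cultures. Repeat isolates from one patient were riboprinted, and only the first of identical strains was kept. β-lactamase genes were assigned by PCR against control strains, plus isoelectric focusing. ESBL confirmation used Etest ESBL strips carrying ceftazidime or cefotaxime with clavulanic acid, read per the manufacturer's instructions.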

Escherichia coli [2] = test: Antimicrobial activity against Escherichia coli expressing beta-lactamase CTX by Etest based on multiple determinants
Outline: (§2)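 Clinical isolates from tigecycline phase 3 trials were received as frozen primary cultures. Serial isolates from one patient were riboprinted, and only the first of identical strains was kept. β-Lactamase genes were assigned by PCR. ESBL confirmation used Etest ESBL strips carrying ceftazidime or cefotaxime, alone and combined with clavulanic acid, following the strip maker's instructions.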

Escherichia coli [3] = test: Antimicrobial activity against Escherichia coli expressing beta-lactamase AmpC and extended-spectrum beta-lactamase by Etest; outline: as §2
Klebsiella pneumoniae [4] = test: Antimicrobial activity against Klebsiella pneumoniae expressing beta-lactamase SHV and CTX by Etest; outline: as §1
Escherichia coli [5] = test: Antimicrobial activity against Escherichia coli expressing beta-lactamase AmpC by Etest; outline: as §2
Klebsiella pneumoniae [6] = test: Antimicrobial activity against Klebsiella pneumoniae extended-spectrum beta-lactamase producing isolate by Etest; outline: as §1
Klebsiella pneumoniae [7] = test: Antimicrobial activity against Klebsiella pneumoniae expressing beta-lactamase SHV by Etest based on single determinant; outline: as §1
Escherichia coli [8] = test: Antimicrobial activity against Escherichia coli expressing beta-lactamase CTX by Etest based on single determinant; outline: as §2
Klebsiella pneumoniae [9] = test: Antimicrobial activity against Klebsiella pneumoniae expressing beta-lactamase CTX by Etest based on single determinant; outline: as §1
Klebsiella pneumoniae [10] = test: Antimicrobial activity against Klebsiella pneumoniae expressing beta-lactamase DHA by Etest; outline: as §2
Escherichia coli [11] = test: Antimicrobial activity against Escherichia coli extended-spectrum beta-lactamase producing isolate by Etest; outline: as §2
Klebsiella pneumoniae [12] = test: Antimicrobial activity against Klebsiella pneumoniae expressing beta-lactamase CTX by Etest based on multiple determinants; outline: as §1
Proteus mirabilis [13] = test: Antimicrobial activity against Proteus mirabilis expressing extended-spectrum beta-lactamase by Etest based on single determinant; outline: as §1
Escherichia coli [14] = test: Antimicrobial activity against Escherichia coli expressing beta-lactamase SHV by Etest; outline: as §2
Proteus mirabilis [15] = test: Antimicrobial activity against Proteus mirabilis extended-spectrum beta-lactamase producing isolate by Etest; outline: as §1
Proteus mirabilis [16] = test: Antimicrobial activity against Proteus mirabilis expressing beta-lactamase AmpC by Etest; outline: as §1
Escherichia coli [17] = test: Antimicrobial activity against Escherichia coli expressing beta-lactamase CTX and SHV by Etest; outline: as §2
Proteus mirabilis [18] = test: Antimicrobial activity against Proteus mirabilis expressing extended-spectrum beta-lactamase by Etest based on multiple determinants; outline: as §1
Klebsiella pneumoniae [19] = test: Antimicrobial activity against Klebsiella pneumoniae expressing extended-spectrum beta-lactamase and beta-lactamase AmpC by Etest; outline: as §2

SMILES | MIC (Klebsiella pneumoniae [1]) [µg/mL] | MIC50 (Escherichia coli [2]) [µg/mL] | MIC90 (Escherichia coli [2]) [µg/mL] | MIC50 (Escherichia coli [3]) [µg/mL] | MIC90 (Escherichia coli [3]) [µg/mL] | MIC50 (Klebsiella pneumoniae [4]) [µg/mL] | MIC90 (Klebsiella pneumoniae [4]) [µg/mL] | MIC (Escherichia coli [5]) [µg/mL] | MIC50 (Klebsiella pneumoniae [6]) [µg/mL] | MIC90 (Klebsiella pneumoniae [6]) [µg/mL] | MIC50 (Klebsiella pneumoniae [7]) [µg/mL] | MIC90 (Klebsiella pneumoniae [7]) [µg/mL] | MIC50 (Escherichia coli [8]) [µg/mL] | MIC90 (Escherichia coli [8]) [µg/mL] | MIC50 (Klebsiella pneumoniae [9]) [µg/mL] | MIC90 (Klebsiella pneumoniae [9]) [µg/mL] | MIC (Klebsiella pneumoniae [10]) [µg/mL] | MIC50 (Escherichia coli [11]) [µg/mL] | MIC90 (Escherichia coli [11]) [µg/mL] | MIC50 (Klebsiella pneumoniae [12]) [µg/mL] | further results
CN(C)c1ccc(O)c2c1C[C@H]1C[C@H]3[C@H](N(C)C)C(O)=C(C(N)=O)C(=O)[C@@]3(O)C(O)=C1C2=O [MINOCYCLINE] | 2 (≈ 4.37 µM) | 4 (≈ 8.74 µM) | 32 (≈ 69.9 µM) | 4 (≈ 8.74 µM) | > 64 | 8 (≈ 17.5 µM) | 64 (≈ 140 µM) | 1 (≈ 2.19 µM) | 4 (≈ 8.74 µM) | 64 (≈ 140 µM) | 4 (≈ 8.74 µM) | 64 (≈ 140 µM) | 4 (≈ 8.74 µM) | 32 (≈ 69.9 µM) | 4 (≈ 8.74 µM) | 32 (≈ 69.9 µM) | 4 (≈ 8.74 µM) | 4 (≈ 8.74 µM) | 32 (≈ 69.9 µM) | 4 (≈ 8.74 µM) | MIC90 (Klebsiella pneumoniae [12]): 16 µg/mL (≈ 35 µM); MIC (Proteus mirabilis [13]): 16 µg/mL (≈ 35 µM); MIC (Escherichia coli [14]): 2 µg/mL (≈ 4.37 µM); MIC50 (Proteus mirabilis [15]): 64 µg/mL (≈ 140 µM); MIC90 (Proteus mirabilis [15]): > 64 µg/mL; MIC (Proteus mirabilis [16]): 16 µg/mL (≈ 35 µM); MIC50 (Escherichia coli [17]): 4 µg/mL (≈ 8.74 µM); MIC90 (Escherichia coli [17]): 16 µg/mL (≈ 35 µM); MIC (Proteus mirabilis [18]): 16 µg/mL (≈ 35 µM); MIC (Klebsiella pneumoniae [19]): 4 µg/mL (≈ 8.74 µM)
CN(C)c1cc(NC(=O)CNC(C)(C)C)c(O)c2c1C[C@H]1C[C@H]3[C@H](N(C)C)C(O)=C(C(N)=O)C(=O)[C@@]3(O)C(O)=C1C2=O [TIGECYCLINE] | 0.5 (≈ 0.854 µM) | 0.5 (≈ 0.854 µM) | 0.5 (≈ 0.854 µM) | 0.25 (≈ 0.427 µM) | 0.5 (≈ 0.854 µM) | 0.5 (≈ 0.854 µM) | 2 (≈ 3.41 µM) | 0.25 (≈ 0.427 µM) | 0.5 (≈ 0.854 µM) | 2 (≈ 3.41 µM) | 0.5 (≈ 0.854 µM) | 1 (≈ 1.71 µM) | 0.25 (≈ 0.427 µM) | 0.5 (≈ 0.854 µM) | 1 (≈ 1.71 µM) | 2 (≈ 3.41 µM) | 0.5 (≈ 0.854 µM) | 0.25 (≈ 0.427 µM) | 0.5 (≈ 0.854 µM) | 0.5 (≈ 0.854 µM) | MIC90 (Klebsiella pneumoniae [12]): 1 µg/mL (≈ 1.71 µM); MIC (Proteus mirabilis [13]): 2 µg/mL (≈ 3.41 µM); MIC (Escherichia coli [14]): 0.12 µg/mL (≈ 0.205 µM); MIC50 (Proteus mirabilis [15]): 2 µg/mL (≈ 3.41 µM); MIC90 (Proteus mirabilis [15]): 16 µg/mL (≈ 27.3 µM); MIC (Proteus mirabilis [16]): 2 µg/mL (≈ 3.41 µM); MIC (Escherichia coli [17]): 0.25 µg/mL (≈ 0.427 µM); MIC50 (Escherichia coli [17]): 0.25 µg/mL (≈ 0.427 µM); MIC90 (Escherichia coli [17]): 0.5 µg/mL (≈ 0.854 µM); MIC (Proteus mirabilis [18]): 0.5 µg/mL (≈ 0.854 µM); MIC (Klebsiella pneumoniae [19]): 0.5 µg/mL (≈ 0.854 µM)
NC[C@H]1O[C@H](O[C@H]2[C@H](O)[C@@H](O[C@H]3O[C@H](CO)[C@@H](O)[C@H](N)[C@H]3O)[C@H](N)C[C@@H]2N)[C@H](N)C[C@@H]1O [TOBRAMYCIN] | 0.5 (≈ 1.07 µM) | 32 (≈ 68.4 µM) | > 32 | 16 (≈ 34.2 µM) | > 32 | 32 (≈ 68.4 µM) | > 32 | 1 (≈ 2.14 µM) | 32 (≈ 68.4 µM) | > 32 | 16 (≈ 34.2 µM) | > 32 | 32 (≈ 68.4 µM) | > 32 | 16 (≈ 34.2 µM) | > 32 | 16 (≈ 34.2 µM) | 32 (≈ 68.4 µM) | > 32 | 32 (≈ 68.4 µM) | MIC90 (Klebsiella pneumoniae [12]): > 32 µg/mL; MIC (Proteus mirabilis [13]): 0.5 µg/mL (≈ 1.07 µM); MIC (Escherichia coli [14]): 0.25 µg/mL (≈ 0.535 µM); MIC50 (Proteus mirabilis [15]): 8 µg/mL (≈ 17.1 µM); MIC90 (Proteus mirabilis [15]): > 32 µg/mL; MIC (Proteus mirabilis [16]): 4 µg/mL (≈ 8.56 µM); MIC50 (Escherichia coli [17]): 32 µg/mL (≈ 68.4 µM); MIC90 (Escherichia coli [17]): > 32 µg/mL; MIC (Proteus mirabilis [18]): 4 µg/mL (≈ 8.56 µM); MIC (Klebsiella pneumoniae [19]): 0.25 µg/mL (≈ 0.535 µM)
